Bioassay records as filed in PubChem.
RAD52 anneal inh – RAD52 DNA annealing inhibitors, primary screen, biochemical, FRET, single point, set 2; 360,000 compounds, 0.46% hits; recombinant RAD52 DNA annealing, FRET fluorescence; inhibition, % at 18.7 µM; DNA repair protein RAD52 homolog (Homo sapiens), P43351; AID 651710, 2012;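 active = every replicate showing at least 50% inhibition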
RAD54 inh – inhibitors of human RAD54 branch migration, primary screen, biochemical, fluorescence, single point; DNA repair and recombination protein RAD54-like (Homo sapiens), Q92698; RAD54 Holliday junction branch migration, FAM/BHQ fluorescence; inhibition, % at 10.4 µM; 360,000 compounds, 0.14% hits;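 active = mean normalized replicate activity at least 40 and at least half of replicates scoring 40 or more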;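 note: inhibitors cause a drop in the FAM fluorescence signal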
DNA FID counter – compounds displacing fluorescent DNA intercalator, primary screen, artefact control for HCV NS3 helicase inhibitor project, biochemical, FID fluorescence. DNA fluorescent intercalator displacement. inhibition, % at 7.9 µM. 290,000 compounds, 0.17% hits; in the data active = inhibition above about 37%;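 note: higher means more ethidium bromide displaced from hairpin DNA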
Neddyl block – inhibitors of cullin neddylation, primary screen, biochemical, TR-FRET, uHTS, NAE and Ubc12; calls only at 25 µM; 360,000 compounds, 0.58% hits; NEDD8-conjugating enzyme Ubc12 (Homo sapiens) + NEDD8-activating enzyme E1 regulatory …; in the data active = inhibition above about 36%
UBC13 polyUb – UBC13 polyubiquitin chain formation inhibitors, primary screen, biochemical, TR-FRET, uHTS; Ubiquitin-conjugating enzyme E2 N (Homo sapiens), P61088; inhibition, % at 20 µM; 330,000 compounds, 0.47% hits; AID 485273, 2010; in the data active = inhibition above about 45%, passing the limit was not always enough
Apaf1 inhib – inhibitors of human Apaf-1 apoptosome, primary screen, biochemical, DEVD-Rh110 fluorescence, uHTS; Apoptotic protease-activating factor 1 (Homo sapiens), O14727; reconstituted apoptosome caspase-3 activity; inhibition, % at 20 µM; 330,000 compounds, 0.71% hits; AID 489030, 2010; active = inhibition of at least 40% at 20 µM
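Assay system: Apoptosome proteins | Medium: pH 7.5 Hepes buffer with CHAPS, BSA, DTT | Also added: Cytochrome c and DEVD-Rh110 substrate | Times: 30 min plus 50 min, RT | Detection: Rhodamine 110 fluorescence at Ex 480/Em 540 nm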
Apaf-1 inh conf2 – Apaf-1 inhibitors, single-dose retest, confirmation, biochemical, fluorescence, DEVD-Rh110, 20 µM. shares compounds with Apaf1 inhib. reconstituted apoptosome, caspase-3 DEVD-Rh110 fluorescence. inhibition, % at 20 µM. 1,800 compounds, 25% hits. AID 504614, 2011;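 active = mean inhibition of at least 40% at 20 µM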
Rh110 interf inh – Rh110 fluorescence interference by putative Apaf-1 inhibitors, confirmation, artefact control for Apaf-1 inhibitor project, biochemical, 20 µM; shares compounds with Apaf1 inhib; quenched caspase reaction; activation (fluorescence interference), % at 20 µM; 1,800 tested, under 10 active;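 active = signal rise of 40% or more at 20 µM, treated as a fluorescence artifact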
Each line names hits and unclear results; the compound was inactive in the other large screens (follow-up assays come after a bar, where shown). In the library only some 1.6% were active in any assay of this set; here they are far more common.

Cc1ccc(-c2nn(CC(=O)O)c(=O)c3ccccc23)cc1	none (no result: RAD52 anneal inh)
Cc1ccc(-n2nc(C)c3c2OC(N)=C(C#N)C3c2ccoc2)cc1 (stereo not drawn)	Apaf1 inhib 81.0 (no result: RAD52 anneal inh) | Apaf-1 inh conf2 inactive | Rh110 interf inh inactive
COc1cccc(CNc2nc3cc(-c4ccc(C(=O)N5CCN(C)CC5)cc4)sc3c(=O)n2C)c1	none (no result: DNA FID counter, UBC13 polyUb, Apaf1 inhib)
COc1ccc(-c2cc(=O)[nH][nH]2)cc1OC	Apaf1 inhib 76.7 (no result: RAD52 anneal inh) | Apaf-1 inh conf2 inactive | Rh110 interf inh inactive
CC(=O)Nc1cccc(-c2cn3ccc(C)cc3n2)c1	none (not shown: RAD54 inh, Neddyl block)
CCN1CCN(Cc2ccc(NC(=O)c3ccc(C)c(NC(=O)c4ccnnc4)c3)cc2C(F)(F)F)CC1	none (no result: DNA FID counter)
CCc1ccc2oc(C(=O)Nc3ccc(S(N)(=O)=O)cc3)c(C)c2c1	none (not shown: Neddyl block)
CC(C)NC(=O)N[C@@H]1CC[C@H](CCNS(=O)(=O)c2ccc(F)cc2)O[C@@H]1CO	none (no result: DNA FID counter, Neddyl block, UBC13 polyUb, Apaf1 inhib)
Cc1c(CN(C)C)c2c(n1Cc1ccccc1)C(=O)c1ccc(Br)cc1-2	none (no result: RAD52 anneal inh)
CCOc1cccc2sc(N(CCCN(C)C)C(=O)c3ccc(S(=O)(=O)N(C)CC4CCCO4)cc3)nc12 (stereo not drawn)	none
Cc1cc(=O)n(-c2ccc3ccccc3n2)[nH]1	Apaf1 inhib 85.7 (no result: RAD52 anneal inh) | Apaf-1 inh conf2 inactive | Rh110 interf inh inactive
CCC(CO)Oc1cc(NCc2ccc(C)cc2)c2ncn(C(C)C)c2c1 (stereo not drawn)	Apaf1 inhib 41.0 (no result: DNA FID counter) | Apaf-1 inh conf2 inactive | Rh110 interf inh inactive
O=c1[nH]c2cc3c(cc2cc1CN(Cc1ccccc1)Cc1nnnn1Cc1ccco1)OCCO3	none (no result: RAD52 anneal inh, UBC13 polyUb, Apaf1 inhib)
O=C1Nc2ccc(S(=O)(=O)NCc3ccco3)c3cccc1c23	Apaf1 inhib 49.5 (not shown: RAD52 anneal inh, Neddyl block) | Apaf-1 inh conf2 inactive | Rh110 interf inh inactive
O=C(Cn1cc2c(n1)CCCC2)NCCCN1CCCC1	Apaf1 inhib 41.0 | Apaf-1 inh conf2 inactive | Rh110 interf inh inactive
Cc1cc(C)c2nc(N(CCN(C)C)C(=O)c3ccc(S(=O)(=O)N(C)CC4CCCO4)cc3)sc2c1 (stereo not drawn)	Apaf1 inhib 48.7 | Apaf-1 inh conf2 inactive | Rh110 interf inh inactive
CN(C)C(=O)c1cccc(-c2cnc3c(NC=O)cc(-c4ccccc4F)cn23)c1	none (no result: DNA FID counter, UBC13 polyUb, Apaf1 inhib)
O=C(/C=C/c1ccc(-c2ccccc2[N+](=O)[O-])o1)c1ccc(Br)cc1	Apaf1 inhib 48.8 (no result: RAD52 anneal inh, RAD54 inh) | Apaf-1 inh conf2 inactive | Rh110 interf inh inactive
O=C(CN1CCOCC1)N1CCCCN2[C@H](CO)[C@H](c3ccc(C#Cc4ccccc4)cc3)[C@H]2C1	none (no result: DNA FID counter, Neddyl block, UBC13 polyUb, Apaf1 inhib)
C=CCn1c(=N)n(CC(=O)c2cccc([N+](=O)[O-])c2)c2ccccc21	none (no result: RAD54 inh)
CCC(CO)Oc1cc(NCc2cccc(C(F)(F)F)c2)c2ncn(C(C)C)c2c1 (stereo not drawn)	Apaf1 inhib 40.9 (no result: DNA FID counter) | Apaf-1 inh conf2 inactive | Rh110 interf inh inactive
Cc1cccc(C(=O)NC2C(=O)NNC2c2ccc(Cl)cc2)c1 (stereo not drawn)	Apaf1 inhib 54.0 (no result: RAD54 inh) | Apaf-1 inh conf2 inactive | Rh110 interf inh inactive
CCN1CCN(C2=C(NS(=O)(=O)c3ccc(C)cc3)C(=O)c3ccccc3C2=O)CC1	Apaf1 inhib 77.4 | Apaf-1 inh conf2 inactive | Rh110 interf inh inactive
CO[C@H]1CN(C)C(=O)c2ccc(NC(=O)NC(C)C)cc2OC[C@H](C)N(C(=O)C2CCC2)C[C@@H]1C	none (no result: RAD54 inh, DNA FID counter, Neddyl block, UBC13 polyUb, Apaf1 inhib)
COc1ccc(NC(=O)c2c[nH]n3c(=O)cc(C4CCN(C(=O)OC(C)(C)C)CC4)nc23)cc1Cl	Apaf1 inhib 41.7 | Apaf-1 inh conf2 inactive | Rh110 interf inh inactive
CS(=O)(=O)Nc1ccc2c(c1)[C@@H]1C[C@@H](CC(=O)N3CCc4ccccc4C3)O[C@H](CO)[C@@H]1O2	none (no result: DNA FID counter, Neddyl block, UBC13 polyUb, Apaf1 inhib)
Cc1cc(C)c(S(=O)(=O)Nc2ccc3c4c(cccc24)CC3)c(C)c1	Apaf1 inhib 43.0 (no result: RAD52 anneal inh) | Apaf-1 inh conf2 inactive | Rh110 interf inh inactive
O=c1c2cc(NC(=S)NCCN3CCCCCC3)ccc2nc2n1CCCCC2	none
CSc1ccc(/C=N/NC(=O)CNc2cccc3ccccc23)cc1	Apaf1 inhib 85.7 (no result: RAD54 inh) | Apaf-1 inh conf2 inactive | Rh110 interf inh inactive
Cc1c(/C=N/Nc2nc3ccccc3[nH]2)c2ccccc2n1C	Apaf1 inhib 43.4 | Apaf-1 inh conf2 inactive | Rh110 interf inh inactive
COC(=O)c1ccc(COc2ccc3c(C)c(C)c(=O)oc3c2C)o1	none (no result: RAD52 anneal inh, Neddyl block, UBC13 polyUb, Apaf1 inhib)
COc1ccc(Nc2cc(Nc3ccc(OC)cc3)ncn2)cc1	none
CC(C)(C)c1cc(C(=O)N/N=C/c2ccc(-c3ccccc3[N+](=O)[O-])o2)n[nH]1	Apaf1 inhib 41.9 | Apaf-1 inh conf2 inactive | Rh110 interf inh inactive
COc1cccc(-c2cc(=O)[nH][nH]2)c1	none (no result: RAD54 inh)
CCC(CO)Oc1cc(NCc2cccc(C)c2)c2ncn(C(C)C)c2c1 (stereo not drawn)	Apaf1 inhib 54.2 (no result: DNA FID counter) | Apaf-1 inh conf2 inactive | Rh110 interf inh inactive
Cc1nn(-c2ccccc2)c2c1C(c1ccccc1)C(C#N)=C(N)O2 (stereo not drawn)	Apaf1 inhib 96.5 (no result: RAD52 anneal inh) | Apaf-1 inh conf2 inactive | Rh110 interf inh inactive
